According to PMC10448036 (International Journal for Parasitology: Drugs and Drug …, 2023):
Read-outs that look alike come from different tables or passages of the source. Marks after values point to notes of the source that are not given here.

Assays:
H. contortus population = conditions: SUL experimental farm, ref Castells, personal communication; cited from earlier work
[1] = test system: Nematodirus spp., Oesphagostomum spp. and Trichuris ovis; experiment: Adult nematode counts at necropsy; assay type: in vivo; conditions: 13 days post-treatment, sc and oral, lambs n = 2 per group
How it was run: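 Naturally parasitized lambs, ranked by epg and split into groups of 10, were dosed on day 0 by individual weight with two test compounds, alone or combined. The first was given at 5 mg/kg sc or 10 mg/kg oral, the second at 0.2 mg/kg sc or oral. An untreated control group was kept. At 13 and 28 days post-treatment, two random animals per group were killed by captive bolt and exsanguinated.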

[2] = test system: Other genera (Trichostrongylus spp.; Teladorsagia spp. and Oesophagostomum spp.); experiment: L3 from pooled faecal cultures, by genus; assay type: in vivo, lambs
How it was run: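 Naturally parasitized lambs (groups of 10) were dosed by weight on day 0 with two test compounds, alone or combined: the first at 5 mg/kg sc or 10 mg/kg oral, the second at 0.2 mg/kg sc or oral; untreated controls were kept. Rectal faeces were counted for epg by modified McMaster. Pooled group faecal cultures at days −1, 13, 22 and 28 gave L3 typed to genus. Genus efficacy = 100×(1−T/C) on arithmetic-mean epg partitioned by each genus's L3 proportion.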

[3] = ref Hennessy and Ali, 1997; cited from earlier work
Haemoncus spp. = experiment: L3 from pooled faecal cultures, by genus; assay type: in vivo, lambs
[4] = test system: multiple resistant gastrointestinal nematodes (mainly H. contortus); experiment: Faecal egg count reduction test; assay type: in vivo, lambs; conditions: for Nematode egg counts (mean): arithmetic mean; for Efficacy (%) [CI] (FECRT): 95% CI, Coles et al. (1992) formula
plasma proteins = conditions: ref Mohammed Ali and Bogan, 1987; Hennessy, 1993; cited from earlier work
[5] = Adverse events / tolerability; assay type: in vivo; conditions: lambs, sc and oral treatments
[6] = Plasma disposition kinetics; assay type: in vivo, lambs; conditions: for AUC0-LOQ / AUC0-∞: closantel in plasma, lambs
susceptible H. contortus = conditions: single dose, sheep, absence of resistance, cited from earlier work
[7] = test system: breast cancer resistance protein (BCRP); conditions: ref Pérez et al., 2009; cited from earlier work
[8] = most species, ref Zulalian et al., 1994; cited from earlier work
[9] = test system: gastrointestinal nematodes; conditions: cattle, ref Leathwick and Miller (2013), cited from earlier work
P-gp = conditions: ref Lespine et al., 2006; cited from earlier work
[10] = 22 days post-treatment, subcutaneous
[11] = 28 days post-treatment, subcutaneous
[12] = Day 2 post-treatment, oral (CLO 10 mg/kg, MXD 0.2 mg/kg)
[13] = Day 2 post-treatment, subcutaneous (CLO 5 mg/kg, MXD 0.2 mg/kg)
[14] = Day 6 post-treatment, oral (CLO 10 mg/kg, MXD 0.2 mg/kg)
[15] = Day 6 post-treatment, subcutaneous (CLO 5 mg/kg, MXD 0.2 mg/kg)
[16] = Day 10 post-treatment, oral (CLO 10 mg/kg, MXD 0.2 mg/kg)
[17] = Day 13 post-treatment, oral (CLO 10 mg/kg, MXD 0.2 mg/kg)
[18] = Day 13 post-treatment, subcutaneous (CLO 5 mg/kg, MXD 0.2 mg/kg)
[19] = Day 22 post-treatment, oral (CLO 10 mg/kg, MXD 0.2 mg/kg)
[20] = Day 22 post-treatment, subcutaneous (CLO 5 mg/kg, MXD 0.2 mg/kg)
[21] = Day 28 post-treatment, oral (CLO 10 mg/kg, MXD 0.2 mg/kg)
[22] = Day 28 post-treatment, subcutaneous (CLO 5 mg/kg, MXD 0.2 mg/kg)
[23] = CLO co-administered with MXD by the sc route vs CLO alone, P < 0.05
[24] = CLO 10 mg/kg oral alone (CLOoral)

SMILES | Efficacies of single dose (H. contortus population) | Fate of Nematodirus spp., Oesphagostomum spp. and Trichuris ovis [1] | Efficacy (%) ([2]; 22 days post-treatment, oral) | Efficacy (%) [2, 10] [%] | Efficacy (%) (Haemoncus spp.; 22 days post-treatment, oral) | Efficacy (%) (Haemoncus spp.; [10]) | Efficacy (%) (Haemoncus spp.; 28 days post-treatment, oral) | Nematode egg counts (mean) [4, 12] | Nematode egg counts (mean) [4, 13] | Nematode egg counts (mean) [4, 14] | Nematode egg counts (mean) [4, 15] | Nematode egg counts (mean) [4, 16] | Efficacy (%) [CI] (FECRT) [4, 17] | Nematode egg counts (mean) [4, 17] | Efficacy (%) [CI] (FECRT) [4, 18] | Nematode egg counts (mean) [4, 18] | Efficacy (%) [CI] (FECRT) [4, 19] | Nematode egg counts (mean) [4, 19] | Efficacy (%) [CI] (FECRT) [4, 20] | Nematode egg counts (mean) [4, 20] | other results
Cc1cc(C(C#N)c2ccc(Cl)cc2)c(Cl)cc1NC(=O)c1cc(I)cc(I)c1O (centres unmarked) [CLO, closantel] | above 85% | survive | 96 | 100 | 4 | 0 | 9 | 630 ^b epg | 790 ^b epg | 550 ^b epg | 530 ^b epg | 770^c epg | 84 [71–91] % | 890 ^b epg | 85 [72–92] % | 830 ^b epg | 83 [73–89] % | 850 ^b epg | 82 [67–91] % | 863 ^b epg | Efficacy (%) [2, 11]: 99%; Biodegradation by the ruminal fluid [3]: not exposed to any significant biodegradation; Efficacy (%) (Haemoncus spp.; [11]): 1%; Efficacy (FECRT) ([4]; 13 days post-treatment, drug alone, over the sc and oral treatments): 84 to 85%; Efficacy (%) [CI] (FECRT) [4, 21]: 66 [36–82] %; Nematode egg counts (mean) [4, 21]: 1350 epg; Efficacy (%) [CI] (FECRT) [4, 22]: 84 [57–94] %; Nematode egg counts (mean) [4, 22]: 650 epg; Binding to plasma proteins (plasma proteins): > 99%; Adverse events [5]: No adverse events were observed; Longer MRT after co-administration [6, 23]: 42%; Longer T½el after co-administration [6, 23]: 39%; Plasma drug exposure (AUC0-LOQ) lower after oral than after sc treatment ([6]; CLO oral 10 mg/kg vs sc 5 mg/kg, P < 0.05): 34%; AUC0-LOQ ([6]; CLO 5 mg/kg sc alone (CLOSC)): 1570 ± 419^ab μg.d/mL; AUC0-∞ ([6]; CLO 5 mg/kg sc alone (CLOSC)): 2231 ± 662^ab μg.d/mL; AUC0-LOQ [6, 24]: 1042 ± 170^c μg.d/mL; AUC0-∞ [6, 24]: 1438 ± 367^b μg.d/mL; Quantified in plasma up to ([6]; post oral treatment): up to 28 days; Quantified in plasma up to ([6]; post sc treatment): up to 28 days; Protection against reinfection up to (susceptible H. contortus; ref Hall et al., 1981): up to 28 days
CO/N=C1\C[C@]2(C[C@@H]3C[C@@H](C/C=C(\C)C[C@@H](C)/C=C/C=C4\CO[C@@H]5[C@H](O)C(C)=C[C@@H](C(=O)O3)[C@]45O)O2)O[C@H](/C(C)=C/C(C)C)[C@H]1C [MXD, moxidectin] | above 85% | efficiently eliminated | 0 | 0 | 100 | 100 | 100 | 240 ^ab epg | 150 ^ab epg | 340 ^ab epg | 250^a epg | 530 ^bc epg | 80 [62–89] % | 1140 ^b epg | 92 [85–96] % | 430 ^b epg | 82 [53–93] % | 888 ^b epg | 80 [61–90] % | 975 ^b epg | Interaction with BCRP [7]: identified as a BCRP substrate; Efficacy (%) ([2]; 13 days post-treatment, oral): 0%; Efficacy (%) ([2]; 28 days post-treatment, oral): 0%; Dose excreted unchanged in the faeces [8]: 90%; Efficacy ([9]; oral treatment): 91.1%; Efficacy ([9]; sc injection): 55.5%; Efficacy (%) (Haemoncus spp.; 13 days post-treatment, oral): 100%; Efficacy (%) [CI] (FECRT) [4, 21]: 61 [6–84] %; Nematode egg counts (mean) [4, 21]: 1525 epg; Efficacy (%) [CI] (FECRT) [4, 22]: 74 [38–89] %; Nematode egg counts (mean) [4, 22]: 1013 epg; Adverse events [5]: No adverse events were observed; AUC0-LOQ after the oral treatment as share of that after the sc treatment ([6]; MXD 0.2 mg/kg oral vs sc): 33%; Quantified in plasma up to ([6]; post oral treatment): ≤ 25 days; Quantified in plasma up to ([6]; post sc treatment): up to 28 days; Protection against reinfection up to (susceptible H. contortus; ref Kerboeuf et al., 1995): ≤ 35 days; Interaction with mammalian P-gp (P-gp): much weaker compared with ivermectin
